T cruzi intra = blocks T. cruzi growth inside host cells; AID 651903; intracellular Trypanosoma cruzi in host cells, plate reader; 22,000 tested, 4.9% active; activity score (inhibition), % at 5.01 µM; in the data active = activity score above about 55%;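 note: parasites and compound incubated about four days before reading; 0% = median of neutral control wells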
INS-1E ATP HTS = preserves ATP levels in cytokine-treated INS-1E cells; INS-1E cytokine-induced death, ATP luminescence, 48 h; normalised: neutral wells 0, positive control 100; protection from cytokine-induced ATP loss, % at 10 µM; 20,000 tested, 0.1% active; AID 488910;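 active = mean replicate protection from cytokine-induced ATP loss at least 50% and at least 75% of replicates each reaching 50%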
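Assay system – rat INS-1E insulinoma cell line · Quantity – 8000 cells per well · Buffer or medium – RPMI without phenol red, 5% FBS · Schedule – 48 h co-treatment, 10 min post-lysis read · Technique – luminescent ATP assay (CellTiter-Glo)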
A1 apoptosis 2 = compounds inhibiting A1, read as caspase activation. MEF A1-2A-BIM cells, caspase-Glo luminescence, 3 h; percent of clofoctol response, DMSO zero. caspase activation, % (test concentration not listed). 24,000 tested, under 10 active. AID 2465; in the data active = caspase activation above about 5.9%
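Material: mouse embryonic fibroblasts co-expressing A1 and BIM (A1-2A-BIM), primed for A1 dependence / Quantity: 2500 cells/well / Buffer or medium: RPMI-1640 growth medium with 10% FBS / Doses: 50 nL compound per well, pinned / Schedule: 3 h compound exposure at 37 °C / Signal: Caspase-Glo luminescence (DEVD substrate) / Measure: Caspase-3/7 activation, seen as rise in luminescence signal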
The depositor's hits bear a star. The entries come from a sample that favours hits as a whole.

Screening C[C@@H]1CN([C@@H](C)CO)C(=O)Cc2cc(NC(=O)Nc3ccc4c(c3)OCO4)ccc2O[C@H]1CN(C)Cc1ccc2c(c1)OCO2 returned A1 apoptosis 2 1.
For C[C@@H]1CN([C@H](C)CO)C(=O)Cc2cc(NC(=O)Nc3ccc4c(c3)OCO4)ccc2O[C@@H]1CN(C)Cc1ccc(Cl)c(Cl)c1 the results were T cruzi intra 74*, INS-1E ATP HTS -32 and A1 apoptosis 2 0.
O=C(N/N=C/c1cc(O)ccc1O)c1ccccc1O was read as T cruzi intra 18 and INS-1E ATP HTS -126.
Cc1noc(C)c1S(=O)(=O)Nc1ccc2c(c1)C(=O)N([C@@H](C)CO)C[C@@H](C)[C@H](CN(C)C(=O)Nc1ccc(C(F)(F)F)cc1)OCCCC[C@H](C)O2 was read as A1 apoptosis 2 0.
Screening C[C@@H]1CN([C@H](C)CO)C(=O)c2cccc(NC(=O)Nc3ccccc3)c2O[C@H]1CN(C)Cc1ccc(C(=O)Nc2ccccc2N)cc1 returned T cruzi intra 76*, INS-1E ATP HTS 4 and A1 apoptosis 2 2.
C[C@@H]1CCCCO[C@@H](CN(C)Cc2ccc(Cl)c(Cl)c2)[C@@H](C)CN([C@H](C)CO)C(=O)c2cc(NS(=O)(=O)c3ccc(F)cc3)ccc2O1 was read as T cruzi intra 56*, INS-1E ATP HTS -53 and A1 apoptosis 2 0.
O=C(CCCCCCC(=O)N/N=C/c1cccnc1)NO was read as A1 apoptosis 2 0.
For Cc1noc(C)c1S(=O)(=O)Nc1ccc2c(c1)CC(=O)N([C@H](C)CO)C[C@@H](C)[C@@H](CN(C)Cc1ccc(Oc3ccccc3)cc1)O2 the results were T cruzi intra 67*, INS-1E ATP HTS 13 and A1 apoptosis 2 0.
C[C@@H]1CN([C@@H](C)CO)C(=O)c2cccc(NC(=O)c3nc4ccccc4s3)c2O[C@@H]1CN(C)S(=O)(=O)c1ccc(Cl)cc1 was read as T cruzi intra 55, INS-1E ATP HTS -58 and A1 apoptosis 2 -1.
`C[C@@H]1CN([C@H](C)CO)C(=O)Cc2cc(NC(=O)Nc3ccc(C(F)(F)F)cc3)ccc2O[C@@H]1CN(C)Cc1ccc(Cl)c(Cl)c1` gave T cruzi intra 65* and INS-1E ATP HTS -15.
For COc1ccc(S(=O)(=O)Nc2ccc3c(c2)CC(=O)N([C@H](C)CO)C[C@@H](C)[C@H](CN(C)Cc2ccc(C(=O)Nc4ccccc4N)cc2)O3)cc1 the results were A1 apoptosis 2 -1.
COC(=O)CCCCCCC(=O)N/N=C/C1=CC[C@H]2C[C@@H]1C2(C)C was read as T cruzi intra -8, INS-1E ATP HTS 7 and A1 apoptosis 2 0.
For C[C@H](CO)N1C[C@H](C)[C@@H](CN(C)Cc2ccc(C(=O)Nc3ccccc3N)cc2)Oc2ccc(NC(=O)Nc3ccc(F)cc3)cc2C1=O the results were T cruzi intra 26 and INS-1E ATP HTS -8.
For C[C@@H]1CN([C@H](C)CO)C(=O)c2cc(NC(=O)Nc3ccc(C(F)(F)F)cc3)ccc2O[C@@H]1CN(C)Cc1ccccc1 the results were T cruzi intra 14, INS-1E ATP HTS -31 and A1 apoptosis 2 -1.
C[C@@H]1CN([C@@H](C)CO)C(=O)c2cccc(NC(=O)Nc3ccccc3)c2O[C@H]1CN(C)S(=O)(=O)c1ccc(Cl)cc1 was read as T cruzi intra -5 and INS-1E ATP HTS 37.
`COc1ccc(S(=O)(=O)Nc2ccc3c(c2)CC(=O)N([C@H](C)CO)C[C@@H](C)[C@@H](CN(C)S(=O)(=O)c2cccs2)O3)cc1` gave T cruzi intra 77*, INS-1E ATP HTS -1 and A1 apoptosis 2 -1.
`C[C@@H]1CN([C@H](C)CO)C(=O)c2cc(NS(=O)(=O)c3cn(C)cn3)ccc2O[C@@H](C)CCCCO[C@H]1CN(C)CC1CCCCC1` gave A1 apoptosis 2 1.
C[C@H](CO)N1C[C@H](C)[C@@H](CN(C)Cc2ccc(C(F)(F)F)cc2)Oc2ccc(NC(=O)Nc3ccccc3)cc2CC1=O was read as A1 apoptosis 2 2.
For C[C@@H]1CN([C@H](C)CO)C(=O)c2cccc(NC(=O)NC3CCCCC3)c2O[C@@H]1CN(C)Cc1ccc(-c2ccccc2)cc1 the results were T cruzi intra 70* and INS-1E ATP HTS -32.
For O=C(Cc1ccccc1)OC(C(=O)NCc1ccccc1)c1ccco1 (stereo not given) the results were A1 apoptosis 2 -1.
For COC(=O)CCCCCCC(=O)N/N=C/c1ccccc1C(=O)O the results were T cruzi intra -22 and INS-1E ATP HTS 7.
Screening CC(C)NC(=O)Nc1ccc2c(c1)CC(=O)N([C@H](C)CO)C[C@H](C)[C@H](CN(C)Cc1ccc(C(=O)Nc3ccccc3N)cc1)O2 returned T cruzi intra 68* and INS-1E ATP HTS 6.
For CC(C)(C)OC(=O)NC/C=N/NC(=O)CCCCCC(=O)O the results were T cruzi intra -19, INS-1E ATP HTS -8 and A1 apoptosis 2 0.
For COc1ccc(C#Cc2cnc3c(c2)C(=O)N([C@H](C)CO)C[C@H](C)[C@H](CN(C)Cc2cccc(C(F)(F)F)c2)O3)cc1OC the results were T cruzi intra 84* and A1 apoptosis 2 0.
`C[C@H](CO)N1C[C@H](C)[C@H](CN(C)C(=O)Nc2cccc3ccccc23)Oc2ncc(-c3cc4ccccc4o3)cc2C1=O` gave T cruzi intra 71* and A1 apoptosis 2 1.
`O=C(CCCCC(=O)N/N=C/c1cc(Br)cs1)NO` gave T cruzi intra 13, INS-1E ATP HTS 9 and A1 apoptosis 2 -1.
`C[C@H](CO)N1C[C@H](C)[C@H](CN(C)Cc2ccc3c(c2)OCO3)Oc2c(NC(=O)c3cnccn3)cccc2C1=O` gave T cruzi intra 1 and INS-1E ATP HTS 1.
`C[C@H]1CN([C@@H](C)CO)C(=O)c2cccc(NC(=O)c3ccncc3)c2O[C@H]1CN(C)Cc1ccncc1` gave T cruzi intra -18 and INS-1E ATP HTS 11.
C[C@@H]1CN([C@@H](C)CO)C(=O)c2cccc(NC(=O)c3ccncc3)c2O[C@H]1CN(C)Cc1ccc(-c2ccccc2)cc1 was read as T cruzi intra 83* and INS-1E ATP HTS -22.
C[C@H](CO)N1C[C@H](C)[C@@H](CN(C)Cc2ccc(C(=O)Nc3ccccc3N)cc2)Oc2c(NS(=O)(=O)c3ccccc3)cccc2C1=O was read as T cruzi intra 51, INS-1E ATP HTS -4 and A1 apoptosis 2 0.
Screening Cc1noc(C)c1S(=O)(=O)Nc1ccc2c(c1)C(=O)N([C@H](C)CO)C[C@@H](C)[C@@H](CN(C)Cc1ccc(C(F)(F)F)cc1)O2 returned T cruzi intra -1 and INS-1E ATP HTS -8.
C[C@@H]1CN([C@H](C)CO)C(=O)Cc2cc(NC(=O)C3CCCCC3)ccc2O[C@@H]1CN(C)Cc1ccc(-c2ccccc2)cc1 was read as T cruzi intra inconclusive, INS-1E ATP HTS -77 and A1 apoptosis 2 2.

Source: PubChem BioAssay (Broad Institute)
